# Data: ChEMBL document CHEMBL1165943, “Design and synthesis of new anticancer pyrimidines with multiple-kinase inhibitory effect” (Bioorg Med Chem, 2010)
# How the values were obtained:
# Assay type in all cases: functional
# K562 = test: Cytotoxicity against human K562 cells assessed as cell growth at 10 uM; details: for growth at 10 µM: Homo sapiens, K562, read-out: Activity
# Outline: (§1)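 Single-dose screen at 10 μM across the 60-cell-line panel. Cells grown in RPMI 1640 with 5% FBS and 2 mM L-glutamine, seeded at 5,000–40,000 cells/well according to doubling time, and treated 24 h later. Exposure lasted 48 h at 37 °C, 5% CO₂. Adherent cells were fixed with cold TCA, suspension cells were fixed settled, and both were stained with SRB and read at 515 nm. Growth % was recorded, with inhibition % = 100 − growth %.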
# MOLT-4 = test: Cytotoxicity against human MOLT4 cells assessed as cell growth at 10 uM; details: for growth at 10 µM: Homo sapiens, MOLT-4, read-out: Activity; outline: as §1
# SR = test: Cytotoxicity against human SR cells assessed as cell growth at 10 uM; details: for growth at 10 µM: Homo sapiens, SR, read-out: Activity; outline: as §1
# EKVX = test: Cytotoxicity against human EKVX cells assessed as cell growth at 10 uM; details: for growth at 10 µM: Homo sapiens, EKVX, read-out: Activity
# Outline: (§2)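 Single-concentration screen at 10 μM across the 60-cell-line panel (nine tissue types); growth percentage recorded per cell line, with inhibition taken as 100 minus growth percentage.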
# HOP-62 = test: Cytotoxicity against human HOP62 cells assessed as cell growth at 10 uM; details: for growth at 10 µM: Homo sapiens, HOP-62, read-out: Activity; outline: as §2
# NCI-H226 = test: Cytotoxicity against human NCI-H226 cells assessed as cell growth at 10 uM; details: for growth at 10 µM: Homo sapiens, NCI-H226, read-out: Activity; outline: as §1
# NCI-H23 = test: Cytotoxicity against human NCI-H23 cells assessed as cell growth at 10 uM; details: for growth at 10 µM: Homo sapiens, NCI-H23, read-out: Activity; outline: as §1
# NCI-H522 = test: Cytotoxicity against human NCI-H522 cells assessed as cell growth at 10 uM; details: for growth at 10 µM: Homo sapiens, NCI-H522, read-out: Activity; outline: as §1
# COLO 205 = test: Cytotoxicity against human COLO205 cells assessed as cell growth at 10 uM; details: for growth at 10 µM: Homo sapiens, COLO 205, read-out: Activity; outline: as §2
# HCC 2998 = test: Cytotoxicity against human HCC2998 cells assessed as cell growth at 10 uM; details: for growth at 10 µM: Homo sapiens, HCC 2998, read-out: Activity; outline: as §2
# HCT-116 = test: Cytotoxicity against human HCT116 cells assessed as cell growth at 10 uM; details: for growth at 10 µM: Homo sapiens, HCT-116, read-out: Activity; outline: as §2
# HCT-15 = test: Cytotoxicity against human HCT15 cells assessed as cell growth at 10 uM; details: for growth at 10 µM: Homo sapiens, HCT-15, read-out: Activity; outline: as §2
# HT-29 = test: Cytotoxicity against human HT-29 cells assessed as cell growth at 10 uM; details: for growth at 10 µM: Homo sapiens, HT-29, read-out: Activity; outline: as §2
# SW-620 = test: Cytotoxicity against human SW620 cells assessed as cell growth at 10 uM; details: for growth at 10 µM: Homo sapiens, SW-620, read-out: Activity; outline: as §1
# SF-268 = test: Cytotoxicity against human SF268 cells assessed as cell growth at 10 uM; details: for growth at 10 µM: Homo sapiens, SF-268, read-out: Activity; outline: as §1
# SF-295 = test: Cytotoxicity against human SF295 cells assessed as cell growth at 10 uM; details: for growth at 10 µM: Homo sapiens, SF-295, read-out: Activity; outline: as §1
# SF-539 = test: Cytotoxicity against human SF539 cells assessed as cell growth at 10 uM; details: for growth at 10 µM: Homo sapiens, SF-539, read-out: Activity; outline: as §1
# SNB-75 = test: Cytotoxicity against human SNB75 cells assessed as cell growth at 10 uM; details: for growth at 10 µM: Homo sapiens, SNB-75, read-out: Activity; outline: as §1
# U-251 = test: Cytotoxicity against human U251 cells assessed as cell growth at 10 uM; details: for growth at 10 µM: Homo sapiens, U-251, read-out: Activity; outline: as §1
# LOX IMVI = test: Cytotoxicity against human LOXIMVI cells assessed as cell growth at 10 uM; details: for growth at 10 µM: Homo sapiens, LOX IMVI, read-out: Activity; outline: as §1
# Malme-3M = test: Cytotoxicity against human MALME-3M cells assessed as cell growth at 10 uM; details: for growth at 10 µM: Homo sapiens, Malme-3M, read-out: Activity; outline: as §1
# SK-MEL-28 = test: Cytotoxicity against human SK-MEL-28 cells assessed as cell growth at 10 uM; details: Homo sapiens, SK-MEL-28; read-out: Activity; outline: as §1
# UACC-257 = test: Cytotoxicity against human UACC257 cells assessed as cell growth at 10 uM; details: Homo sapiens, UACC-257; read-out: Activity; outline: as §1
# OVCAR-3 = test: Cytotoxicity against human OVCAR-3 cells assessed as cell growth at 10 uM; details: Homo sapiens, OVCAR-3; read-out: Activity; outline: as §1
# OVCAR-4 = test: Cytotoxicity against human OVCAR4 cells assessed as cell growth at 10 uM; details: for growth at 10 µM: Homo sapiens, OVCAR-4, read-out: Activity; outline: as §1
# OVCAR-8 = test: Cytotoxicity against human OVCAR8 cells assessed as cell growth at 10 uM; details: Homo sapiens, OVCAR-8; read-out: Activity; outline: as §1
# NCI/ADR-RES = test: Cytotoxicity against human NCI/ADR-RES cells assessed as cell growth at 10 uM; details: Homo sapiens, NCI/ADR-RES; read-out: Activity; outline: as §1
# SK-OV-3 = test: Cytotoxicity against human SKOV3 cells assessed as cell growth at 10 uM; details: Homo sapiens, SK-OV-3; read-out: Activity; outline: as §1
# ACHN = test: Cytotoxicity against human ACHN cells assessed as cell growth at 10 uM; details: Homo sapiens, ACHN; read-out: Activity; outline: as §2
# CAKI-1 = test: Cytotoxicity against human Caki1 cells assessed as cell growth at 10 uM; details: Homo sapiens, CAKI-1; read-out: Activity; outline: as §2
# TK-10 = test: Cytotoxicity against human TK10 cells assessed as cell growth at 10 uM; details: Homo sapiens, TK-10; read-out: Activity; outline: as §1
# UO-31 = test: Cytotoxicity against human UO31 cells assessed as cell growth at 10 uM; details: Homo sapiens, UO-31; read-out: Activity; outline: as §1
# PC-3 = test: Cytotoxicity against human PC3 cells assessed as cell growth at 10 uM; details: Homo sapiens, PC-3; read-out: Activity; outline: as §1
# DU-145 = test: Cytotoxicity against human DU145 cells assessed as cell growth at 10 uM; details: Homo sapiens, DU-145; read-out: Activity; outline: as §2
# MCF7 = test: Cytotoxicity against human MCF7 cells assessed as cell growth at 10 uM; details: Homo sapiens, MCF7; read-out: Activity; outline: as §1
# MDA-MB-231 = test: Cytotoxicity against human MDA-MB-231 cells assessed as cell growth at 10 uM; details: Homo sapiens, MDA-MB-231; read-out: Activity; outline: as §1
# BT-549 = test: Cytotoxicity against human BT549 cells assessed as cell growth at 10 uM; details: for growth at 10 µM: Homo sapiens, BT-549, read-out: Activity; outline: as §2
# MDA-MB-468 = test: Cytotoxicity against human MDA-MB-468 cells assessed as cell growth at 10 uM; details: Homo sapiens, MDA-MB-468; read-out: Activity; outline: as §1
# [1] = Growth inhibition of human NCI60 cells at 10 uM after 48 hrs by sulforhodamine B assay relative to control; details: for inhibition of growth at 10 µM: Homo sapiens, NCI60, 48 h, read-out: GI
# Outline: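 Single 10 µM dose across the 60-line panel for 48 h, with the same culture, TCA fixation and SRB 515 nm read-out. Inhibition % = 100 − growth %, given as the mean over the 60 cell lines.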
smiles,measurement,setting,value
FC(F)(F)c1cc(Nc2nccc(-c3ccc(Nc4ccccc4)nc3)n2)cc(C(F)(F)F)c1,growth at 10 µM,K562,92.9%
same,growth at 10 µM,MOLT-4,87.6%
same,growth at 10 µM,SR,90%
same,growth at 10 µM,EKVX,108%
same,growth at 10 µM,HOP-62,94%
same,growth at 10 µM,NCI-H226,98%
same,growth at 10 µM,NCI-H23,98.2%
same,growth at 10 µM,NCI-H522,96.5%
same,growth at 10 µM,COLO 205,104%
same,growth at 10 µM,HCC 2998,100%
same,growth at 10 µM,HCT-116,108%
same,growth at 10 µM,HCT-15,97.4%
same,growth at 10 µM,HT-29,99.8%
same,growth at 10 µM,SW-620,101%
same,growth at 10 µM,SF-268,107%
same,growth at 10 µM,SF-295,112%
same,growth at 10 µM,SF-539,94.9%
same,growth at 10 µM,SNB-75,86.5%
same,growth at 10 µM,U-251,104%
same,growth at 10 µM,LOX IMVI,103%
same,growth at 10 µM,Malme-3M,117%
same,growth at 10 µM,SK-MEL-28,110%
same,growth at 10 µM,UACC-257,99.5%
same,growth at 10 µM,OVCAR-3,119%
same,growth at 10 µM,OVCAR-4,105%
same,growth at 10 µM,OVCAR-8,97.2%
same,growth at 10 µM,NCI/ADR-RES,102%
same,growth at 10 µM,SK-OV-3,89.9%
same,growth at 10 µM,ACHN,91.3%
same,growth at 10 µM,CAKI-1,98%
same,growth at 10 µM,TK-10,119%
same,growth at 10 µM,UO-31,79.5%
same,growth at 10 µM,PC-3,95.2%
same,growth at 10 µM,DU-145,111%
same,growth at 10 µM,MCF7,75.4%
same,growth at 10 µM,MDA-MB-231,97.5%
same,growth at 10 µM,BT-549,105%
same,growth at 10 µM,MDA-MB-468,89.6%
same,inhibition of growth at 10 µM,[1],0.2%
O=C(Nc1cc(C(F)(F)F)cc(C(F)(F)F)c1)Nc1nccc(-c2ccc(Nc3ccccc3)nc2)n1,growth at 10 µM,K562,93.6%
same,growth at 10 µM,MOLT-4,96.6%
same,growth at 10 µM,SR,84.6%
same,growth at 10 µM,EKVX,134%
same,growth at 10 µM,HOP-62,103%
same,growth at 10 µM,NCI-H226,104%
same,growth at 10 µM,NCI-H23,108%
same,growth at 10 µM,NCI-H522,94.3%
same,growth at 10 µM,COLO 205,136%
same,growth at 10 µM,HCC 2998,109%
same,growth at 10 µM,HCT-116,93.2%
same,growth at 10 µM,HCT-15,108%
same,growth at 10 µM,HT-29,94.4%
same,growth at 10 µM,SW-620,98.8%
same,growth at 10 µM,SF-268,117%
same,growth at 10 µM,SF-295,137%
same,growth at 10 µM,SF-539,96.4%
same,growth at 10 µM,SNB-75,90.1%
same,growth at 10 µM,U-251,113%
same,growth at 10 µM,LOX IMVI,112%
same,growth at 10 µM,Malme-3M,151%
same,growth at 10 µM,SK-MEL-28,99.8%
same,growth at 10 µM,UACC-257,112%
same,growth at 10 µM,OVCAR-3,124%
same,growth at 10 µM,OVCAR-4,114%
same,growth at 10 µM,OVCAR-8,103%
same,growth at 10 µM,NCI/ADR-RES,108%
same,growth at 10 µM,SK-OV-3,83.3%
same,growth at 10 µM,ACHN,93%
same,growth at 10 µM,CAKI-1,102%
same,growth at 10 µM,TK-10,123%
same,growth at 10 µM,UO-31,91.6%
same,growth at 10 µM,PC-3,93.5%
same,growth at 10 µM,DU-145,126%
same,growth at 10 µM,MCF7,99.6%
same,growth at 10 µM,MDA-MB-231,93.4%
same,growth at 10 µM,BT-549,111%
same,growth at 10 µM,MDA-MB-468,108%
same,inhibition of growth at 10 µM,[1],-6.98%
CC(=O)c1ccccc1-c1ccc(-c2ccnc(NC(=O)Nc3cc(C(F)(F)F)cc(C(F)(F)F)c3)n2)cn1.Cl,Activity,K562,80.11%
same,Activity,MOLT-4,93.09%
same,Activity,SR,97.1%
same,Activity,EKVX,87.92%
same,Activity,HOP-62,90.22%
same,Activity,NCI-H226,103.94%
same,Activity,NCI-H23,84.35%
same,Activity,NCI-H522,77.27%
same,Activity,COLO 205,88.27%
same,Activity,HCC 2998,88.79%
same,Activity,HCT-116,81.77%
same,Activity,HCT-15,95.89%
same,Activity,HT-29,95.08%
same,Activity,SW-620,95.07%
same,Activity,SF-268,83.42%
same,Activity,SF-295,80.92%
same,Activity,SF-539,91.97%
same,Activity,SNB-75,77.47%
same,Activity,U-251,86.33%
same,Activity,LOX IMVI,94.42%
same,Activity,Malme-3M,85.32%
same,growth at 10 µM,SK-MEL-28,103%
same,growth at 10 µM,UACC-257,102%
same,growth at 10 µM,OVCAR-3,108%
same,Activity,OVCAR-4,98.42%
same,growth at 10 µM,OVCAR-8,90.8%
same,growth at 10 µM,NCI/ADR-RES,80.9%
same,growth at 10 µM,SK-OV-3,76.5%
same,growth at 10 µM,ACHN,91%
same,growth at 10 µM,CAKI-1,78.4%
same,growth at 10 µM,TK-10,90.3%
same,growth at 10 µM,UO-31,75%
same,growth at 10 µM,PC-3,89.9%
same,growth at 10 µM,DU-145,109%
same,growth at 10 µM,MCF7,89.8%
same,growth at 10 µM,MDA-MB-231,83.7%
same,Activity,BT-549,63.01%
same,growth at 10 µM,MDA-MB-468,74.7%
same,growth inhibition (GI),[1],9.74%
